Results taken from PMC5776820 (Proceedings of the National Academy of Sciences of the …, 2017).
Where no end group is shown, it is not given here.

Legend:
[1] = system: NOD mouse type B insulin-reactive CD4 T cells; test: IL-2 secretion; type: cell-based; conditions: sample titration, IL-2 after 24 h (Fig. 2A)
Procedure, shortened: (§1)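 Equal numbers of T-cell hybridomas or TCR-transduced avatars and paraformaldehyde-fixed M12.C3.g7 (IAg7) B-lymphoma APCs are cultured overnight with peptide titrations up to 100 μg/mL. Peptides have B:19 C→A and are >95% pure, with an IAg7-binding HEL peptide as negative control. IL-2 is read by HT-2 growth/survival or ELISA. Potency is the log10 shift of parallel third-order polynomial fits versus WT8E9R (=1), averaged over three titrations.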

[2] = system: NOD mouse type A insulin-reactive CD4 T cells; test: IL-2 secretion; type: cell-based; conditions: sample titration, IL-2 after 24 h (Fig. 2A)
Procedure, shortened: as §1

[3] = system: CD4 T cells of human T1D patients; conditions: HLA-DQ8; ref [14], [15]; cited from earlier work
[4] = system: IA^g7; conditions: natural R at p9; ref [16]; cited from earlier work

8E9E: soluble mutated B:12–22 peptide, p9 R to E, B:19 C changed to A
potency compared with WT8E9R [1]: no better than the WT peptide | potency relative to WT8E9R [2]: about 100 ×

B:11–23 peptide: versions of the B:11–23 peptide (identical between mice and humans) presented by DQ8 (LVEALYLVCGERG; ends and bridges not checked; UniProt P01308 35-47, looked up, fragment)
human T-cell response to peptide bound to DQ8 [3]: only when B:22R is mutated to E

B:22R to E mutated peptide: B:9–23 peptide with B:22R (p9) mutated to E, earlier work
human T-cell response to peptide bound to DQ8 [3]: dramatically improved T-cell response

SHLVEALYLVCGERG [B:9–23]
binding to IA^g7 in R3 [4]: greatly interferes with binding
